# Test results taken from ChEMBL document CHEMBL4680084, “New β-Lactam Derivatives Modulate Cell Adhesion and Signaling Mediated by RGD-Binding and Leukocyte Integrins” (J Med Chem, 2016).
# Active and inactive are the calls of the source. No cut-off for these calls is given here.
# Key:
# Integrin alpha-5/beta-1 [1] = target: T1, Integrin alpha-5/beta-1 (Homo sapiens, UniProt P05556+P08648); assay: Inhibition of fibronectin binding to alpha5beta1 isolated from human K562 cells incubated for 1 hr by […] competitive solid-phase binding assay; type: tissue-based
# Procedure, shortened: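 Plates coated overnight at 4 °C in carbonate buffer pH 9.6 with fibronectin 0.5 µg/mL (αvβ3, αvβ6, α5β1), fibrinogen 10 µg/mL (αIIbβ3, αvβ5) or ICAM-1 (αLβ2). Blocked 1 h in buffer containing Ca/Mg/Mn 1 mM each and 1% BSA. Purified integrin (3–10 µg/mL) incubated with compound (10⁻⁴–10⁻¹⁰ M) 1 h at room temperature. Bound integrin detected with primary antibody then AlexaFluor488 secondary, Ex485/Em535. Duplicate, at least three repeats.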
# SK-MEL-24 = assay: Toxicity in human SK-MEL-24 cells assessed as induction of cell necrosis and/or apoptosis incubated for 3 hrs by annexin V-PE and 7-AAD staining based by flow cytometry; conditions: sk-mel-24, 3 h
# Procedure, shortened: (§1)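 After 3 h incubation, cells resuspended in complete medium and stained with annexin V-PE/7-AAD reagent for 20 min at room temperature in the dark. Flow cytometry sorted cells into viable, early apoptotic and late apoptotic/necrotic populations.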
# MCF7 = assay: Toxicity in human MCF7 cells assessed as induction of cell necrosis and/or apoptosis incubated for 3 hrs by annexin V-PE and 7-AAD staining based by flow cytometry; conditions: mcf7, 3 h; procedure, shortened: as §1
# HT-29 = assay: Toxicity in human HT-29 cells assessed as induction of cell necrosis and/or apoptosis incubated for 3 hrs by annexin V-PE and 7-AAD staining based by flow cytometry; conditions: ht-29, 3 h; procedure, shortened: as §1
# K562 = assay: Toxicity in human K562 cells assessed as induction of cell necrosis and/or apoptosis incubated for 3 hrs by annexin V-PE and 7-AAD staining based by flow cytometry; conditions: k562, 3 h; procedure, shortened: as §1
# HEL = assay: Toxicity in human HEL cells assessed as induction of cell necrosis and/or apoptosis incubated for 3 hrs by annexin V-PE and 7-AAD staining based by flow cytometry; procedure, shortened: as §1
# Integrin alpha-V/beta-3 [2] = target: T2, Integrin alpha-V/beta-3 (Homo sapiens, UniProt P05106+P06756); assay: Agonist activity at alphaVbeta3 in human SK-MEL-24 cells assessed as increase in cell adhesion to fibronectin pre-incubated for 30 mins before fibronectin and further incubated for 1 hr by nitrophenyl-N-acetyl-beta-D-glucosaminide substrate based chromogenic assay
# Procedure, shortened: (§2)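 Compound or methanol vehicle pre-incubated with cells for 30 min at room temperature. Cells then plated on wells coated overnight at 4 °C with fibronectin 10 µg/mL (SK-MEL-24, K562, HT-29) or fibrinogen 10 µg/mL (MCF7, HEL). Seeding was 50,000 cells/well, or 100000 for HEL. Adhesion ran 1 h at room temperature. Wells washed with 1% BSA/PBS. Adherent cells read by hexosaminidase substrate, absorbance 405 nm. Quadruplicate, at least three repeats.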
# Integrin alpha-V/beta-3 [3] = target: T2, Integrin alpha-V/beta-3; assay: Antagonist activity at alphaVbeta3 in human SK-MEL-24 cells assessed as reduction in cell adhesion to fibronectin pre-incubated for 30 mins before fibronectin and further incubated for 1 hr by nitrophenyl-N-acetyl-beta-D-glucosaminide substrate based chromogenic assay
# Procedure, shortened: (§3)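 Compound or methanol vehicle pre-incubated with cells for 30 min at room temperature. Cells then plated on wells coated overnight at 4 °C with fibronectin 10 µg/mL (SK-MEL-24, K562, HT-29) or fibrinogen 10 µg/mL (MCF7, HEL). Seeding was 50,000 cells/well, or 100000 for HEL. Adhesion ran 1 h at room temperature. Wells washed with 1% BSA/PBS. Quadruplicate, at least three repeats.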
# Integrin alpha-V/beta-5 [4] = target: T3, Integrin alpha-V/beta-5 (Homo sapiens, UniProt P06756+P18084); assay: Agonist activity at alphaVbeta5 in human MCF7 cells assessed as increase in cell adhesion to fibrinogen pre-incubated for 30 mins before fibrinogen and further incubated for 1 hr by nitrophenyl-N-acetyl-beta-D-glucosaminide substrate based chromogenic assay; procedure, shortened: as §2
# Integrin alpha-V/beta-5 [5] = target: T3, Integrin alpha-V/beta-5; assay: Antagonist activity at alphaVbeta5 in human MCF7 cells assessed as reduction in cell adhesion to fibrinogen pre-incubated for 30 mins before fibrinogen and further incubated for 1 hr by nitrophenyl-N-acetyl-beta-D-glucosaminide substrate based chromogenic assay; procedure, shortened: as §3
# Integrin alpha-V/beta-6 [6] = target: T4, Integrin alpha-V/beta-6 (Homo sapiens, UniProt P06756+P18564); assay: Agonist activity at alphaVbeta6 in human HT-29 cells assessed as increase in cell adhesion to fibronectin pre-incubated for 30 mins before fibronectin and further incubated for 1 hr by nitrophenyl-N-acetyl-beta-D-glucosaminide substrate based chromogenic assay; procedure, shortened: as §2
# Integrin alpha-V/beta-6 [7] = target: T4, Integrin alpha-V/beta-6; assay: Antagonist activity at alphaVbeta6 in human HT-29 cells assessed as reduction in cell adhesion to fibronectin pre-incubated for 30 mins before fibronectin and further incubated for 1 hr by nitrophenyl-N-acetyl-beta-D-glucosaminide substrate based chromogenic assay; procedure, shortened: as §3
# Integrin alpha-5/beta-1 [8] = target: T1, Integrin alpha-5/beta-1; assay: Agonist activity at alpha5beta1 in human K562 cells assessed as increase in cell adhesion to fibronectin pre-incubated for 30 mins before fibronectin and further incubated for 1 hr by nitrophenyl-N-acetyl-beta-D-glucosaminide substrate based chromogenic assay; procedure, shortened: as §2
# Integrin alpha-5/beta-1 [9] = target: T1, Integrin alpha-5/beta-1; assay: Antagonist activity at alpha5beta1 in human K562 cells assessed as reduction in cell adhesion to fibronectin pre-incubated for 30 mins before fibronectin and further incubated for 1 hr by nitrophenyl-N-acetyl-beta-D-glucosaminide substrate based chromogenic assay; procedure, shortened: as §2
# [10] = target: T5, Integrin alpha-IIb/beta-3 (Homo sapiens, UniProt P05106+P08514); assay: Agonist activity at alpha2bbeta3 in human HEL cells assessed as increase in cell adhesion to fibrinogen pre-incubated for 30 mins before fibrinogen and further incubated for 1 hr by nitrophenyl-N-acetyl-beta-D-glucosaminide substrate based chromogenic assay; procedure, shortened: as §3
# [11] = target: T5, Integrin alpha-IIb/beta-3; assay: Antagonist activity at alpha2bbeta3 in human HEL cells assessed as reduction in cell adhesion to fibrinogen pre-incubated for 30 mins before fibrinogen and further incubated for 1 hr by nitrophenyl-N-acetyl-beta-D-glucosaminide substrate based chromogenic assay; procedure, shortened: as §3
# [12] = target: T6, Integrin alpha-L/beta-2 (LFA-1) (Homo sapiens, UniProt P05107+P20701); assay: Agonist activity at alphaLbeta2 in human Jurkat E6.1 cells assessed as increase in cell adhesion to ICAM1 pre-incubated for 30 mins before ICAM1 and further incubated for 30 mins by […]; type: cell-based
# Procedure, shortened: (§4)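 Jurkat E6.1 cells labelled with CellTracker green CMFDA (12.5 µM, 30 min, 37 °C), washed, then pre-incubated 30 min at 37 °C with compound or methanol. Plated at 500,000/well on VCAM-1 (α4β1) or ICAM-1 (αLβ2) coated wells (5 µg/mL) for 30 min at 37 °C. Cells lysed in 0.5% Triton X-100; fluorescence read Ex485/Em535. Quadruplicate, at least three repeats.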
# [13] = target: T6, Integrin alpha-L/beta-2 (LFA-1); assay: Antagonist activity at alphaLbeta2 in human Jurkat E6.1 cells assessed as reduction in cell adhesion to ICAM1 pre-incubated for 30 mins before ICAM1 and further incubated for 30 mins by […]; type: cell-based; procedure, shortened: as §4
# Integrin alpha-V/beta-3 [14] = target: T2, Integrin alpha-V/beta-3; assay: Inhibition of fibronectin binding to human recombinant alphaVbeta3 expressed in HEK293 cells incubated for 1 hr by […] competitive solid-phase binding assay; type: cell-based
# Integrin alpha-V/beta-5 [15] = target: T3, Integrin alpha-V/beta-5; assay: Inhibition of fibrinogen binding to alphaVbeta5 isolated form human mCf7 cells incubated for 1 hr by […] competitive solid-phase binding assay
# Integrin alpha-V/beta-6 [16] = target: T4, Integrin alpha-V/beta-6; assay: Inhibition of fibronectin binding to alphaVbeta6 isolated form human HT-29 cells incubated for 1 hr by […] competitive solid-phase binding assay; type: tissue-based
# Integrin alpha-4/beta-1 [17] = target: T7, Integrin alpha-4/beta-1 (Homo sapiens, UniProt P05556+P13612); assay: Inhibition of fibronectin binding to […] isolated from human Jurkat E6.1 cells incubated for 1 hr by scintillation-proximity assay based competitive solid-phase binding assay; type: tissue-based
# Integrin alpha-4/beta-1 [18] = target: T7, Integrin alpha-4/beta-1; assay: Agonist activity at alpha4beta1 in human Jurkat E6.1 cells assessed as increase in cell adhesion to VCAM1 at 2 to 10 ug/ml pre-incubated for 30 mins and further incubated for 30 mins by nitrophenyl-N-acetyl-beta-D-glucosaminide substrate based chromogenic assay; conditions: filed as agonist, dose 2-10 µg/ml, time 60.0 min
# Integrin alpha-4/beta-1 [19] = target: T7, Integrin alpha-4/beta-1; assay: Agonist activity at alpha4beta1 in human Jurkat E6.1 cells assessed as increase in ERK1/2 phosphorylation at 1 to 100 nM by Western blot analysis; type: cell-based; conditions: filed as agonist, dose 1-100 nM
# Integrin alpha-4/beta-1 [20] = target: T7, Integrin alpha-4/beta-1; assay: Agonist activity at alpha4beta1 in human Jurkat E6.1 cells assessed as increase in HUTS-21 antibody binding by flow cytometry analysis; type: cell-based; conditions: filed as agonist
# Procedure, shortened: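 Jurkat E6.1 cells at 10⁶/mL in 1% BSA/HBSS incubated 30 min at 37 °C with compound. PE-labelled HUTS-21 mAb then added for 45 min at room temperature. Cells washed, 10,000 analysed by flow cytometry. MFI corrected to isotype control set to 0. Four independent experiments in duplicate.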
smiles,measurement,setting,value
Cc1ccccc1NC(=O)N1C(=O)CC1CC(=O)O (stereo not given),IC50,Integrin alpha-5/beta-1 [1],> 1 µM
same,Activity,SK-MEL-24,Non-Toxic
same,Activity,MCF7,Non-Toxic
same,Activity,HT-29,Non-Toxic
same,Activity,K562,Non-Toxic
same,Activity,HEL,Non-Toxic
same,EC50,Integrin alpha-V/beta-3 [2],> 5 µM
same,IC50,Integrin alpha-V/beta-3 [3],> 5 µM
same,EC50,Integrin alpha-V/beta-5 [4],> 5 µM
same,IC50,Integrin alpha-V/beta-5 [5],> 5 µM
same,EC50,Integrin alpha-V/beta-6 [6],> 5 µM
same,IC50,Integrin alpha-V/beta-6 [7],> 5 µM
same,EC50,Integrin alpha-5/beta-1 [8],> 5 µM
same,IC50,Integrin alpha-5/beta-1 [9],> 5 µM
same,EC50,[10],> 5 µM
same,IC50,[11],> 5 µM
same,EC50,[12],> 5 µM
same,IC50,[13],> 5 µM
same,IC50,Integrin alpha-V/beta-3 [14],> 1 µM
same,IC50,Integrin alpha-V/beta-5 [15],> 1 µM
same,IC50,Integrin alpha-V/beta-6 [16],> 1 µM
same,IC50,Integrin alpha-4/beta-1 [17],0.0098 µM
same,Activity,Integrin alpha-4/beta-1 [18],Active
same,Activity,Integrin alpha-4/beta-1 [19],Active
same,Activity,Integrin alpha-4/beta-1 [20],Dose-dependent effect
